Square brackets hold non-standard residues; d marks the D form. Peptide text beside a SMILES is read from it. * marks the point of attachment. Hydrocinnamoyl = O=C(CCc1ccccc1)*; Myristoyl = CCCCCCCCCCCCCC(=O)*; Undecanoyl = CCCCCCCCCCC(=O)*; pGlu = O=C1CC[C@@H](C(=O)O)N1; Ac6c = NC1(C(=O)O)CCCCC1; Morpholide = C1CN(*)CCO1; NHBn = c1ccc(CN*)cc1; X1 = Fc1ccc(N*)cc1Cl
Organism: Rattus norvegicus
Assay: Inhibition of rat recombinant Rab geranylgeranyltransferase at 100 uM in presence of canine Rab7 and rat REP1 NBD-FPP based continuous fluorimetric assay
Outline: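 Continuous fluorometric assay in 96/384-well format: 3 μM Rab7, 3 μM REP1, 9 μM NBD-FPP and 400 nM RabGGTase, with or without inhibitor. […] IC50 was calculated from three independent measurements.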

SMILES | inhibition [%]
C[C@H](NC(=O)CCc1ccccc1)C(=O)N[C@@H](Cc1ccccc1)C(=O)N[C@@H](CCC(N)=O)C(=O)Nc1nccs1 | 96
CC(C)C[C@H](NC(=O)[C@H](CO)NC(=O)[C@H](Cc1ccccc1)NC(=O)CCc1ccccc1)C(N)=O | 100
CC[C@H](C)[C@H](NC(=O)/C=C/c1ccc(F)cc1)C(=O)N[C@@H](C)C(=O)N[C@@H](CCC(N)=O)C(=O)Nc1ccc(F)c(Cl)c1 | 46
CCCCCCCCCCCOC(=O)[C@H](CO)NC(=O)CNC(=O)[C@H](CO)NC(=O)/C=C/c1ccc(F)cc1 | 70
CCCCCCCCCCOc1ccc(C(=O)N[C@@H](Cc2c[nH]cn2)C(=O)N[C@@H](Cc2c[nH]cn2)C(=O)N[C@@H](CO)C(=O)NCCCn2ccnc2)cc1 | 52
CCCCCCCCCCC(=O)NC(Cc1ccc(O)cc1)C(=O)N[C@@H](Cc1c[nH]cn1)C(=O)N[C@@H](Cc1c[nH]cn1)C(=O)NCC(O)CO (some centres undefined) | 89
C[C@@H](O)[C@H](NC(=O)/C=C/c1ccccc1)C(=O)N[C@@H](Cc1ccccc1)C(=O)N[C@@H](CCC(N)=O)C(=O)Nc1cccc(Br)n1 | 83
COc1ccc(NC(=O)[C@H](CCC(N)=O)NC(=O)[C@H](Cc2ccccc2)NC(=O)[C@H](CO)NC(=O)CCc2ccccc2)cc1 | 101
COC(=O)[C@H](CO)NC(=O)[C@H](Cc1ccccc1)NC(=O)[C@H](CO)NC(=O)CCc1ccccc1 (Hydrocinnamoyl-Ser-Phe-Ser-OMe) | 90
NC(=O)CC[C@H](NC(=O)[C@H](Cc1ccccc1)NC(=O)CNC(=O)CCc1ccccc1)C(=O)O (Hydrocinnamoyl-Gly-Phe-Gln-OH) | 94
CCCCCCCCCCC(=O)N[C@@H](Cc1c[nH]cn1)C(=O)N[C@@H](Cc1cnc[nH]1)C(=O)N[C@@H](Cc1ccc(O)cc1)C(=O)NCC(O)CO (some centres undefined) | 65
NC(=O)CC[C@H](NC(=O)[C@H](Cc1ccccc1)NC(=O)[C@H](CO)NC(=O)CCc1ccccc1)C(N)=O (Hydrocinnamoyl-Ser-Phe-Gln-NH2) | 106
O=C(CCNC(=O)[C@H](Cc1c[nH]cn1)NC(=O)OCc1ccccc1)N[C@@H](Cc1ccc(O)cc1)C(=O)NCCCn1ccnc1 | 88
CC(C)(C)Oc1ccc(C[C@H](NC(=O)c2coc(-c3ccccc3)n2)C(=O)NCC(=O)N[C@@H](Cc2c[nH]c3ccccc23)C(=O)O)cc1 | 32
CCCCCCCCCCCCCC(=O)OC[C@H](NC(=O)[C@H](Cc1ccccc1)NC(=O)[C@H](CCCCNC(=O)c1csc(-c2cccnc2)n1)NC(=O)c1csc(-c2cccnc2)n1)C(=O)O | 67
CC[C@H](C)[C@H](NC(=O)/C=C/c1ccc(F)cc1)C(=O)N[C@@H](C)C(=O)N[C@@H](CCC(N)=O)C(=O)OC | 83
C[C@@H](O)[C@H](NC(=O)/C=C/c1ccccc1)C(=O)N[C@@H](Cc1ccccc1)C(=O)N[C@@H](CCC(N)=O)C(N)=O | 78
C[C@H](NC(=O)[C@@H](NC(=O)c1ccc(-c2ccccc2)cc1)[C@@H](C)O)C(=O)N[C@@H](CCC(N)=O)C(=O)Nc1ccc(F)c(Cl)c1 | 100
C[C@H](NC(=O)[C@@H](NC(=O)c1ccc(-c2ccccc2)cc1)[C@@H](C)O)C(=O)N[C@@H](CCC(N)=O)C(=O)Nc1cccc(Br)n1 | 77

SMILES | inhibition [%]
C[C@@H](NC(=O)CCc1ccccc1)C(=O)N[C@@H](Cc1ccccc1)C(=O)N[C@@H](CCC(=O)O)C(=O)Nc1cccc(Br)n1 | 100
CC#CCOC(=O)[C@H](Cc1ccccc1)NC(=O)[C@H](CC(C)C)NC(=O)[C@@H]1CCCN1C(=O)/C=C/c1ccccc1 | 107
CC(C)C[C@H](NC(=O)[C@@H]1CCC(=O)N1)C(=O)N[C@@H](CCCCN)C(=O)NC1(C(=O)Nc2ccc(F)c(Cl)c2)CCCCC1 ([pGlu]LK[Ac6c]-X1) | 105
NC(=O)CC[C@H](NC(=O)[C@H](Cc1ccccc1)NC(=O)[C@H](CO)NC(=O)CCc1ccccc1)C(=O)NCc1ccccc1 (Hydrocinnamoyl-Ser-Phe-Gln-NHBn) | 87
CC(C)CCNC(=O)[C@H](Cc1ccccc1)NC(=O)CNC(=O)[C@@H]1CCCN1C(=O)/C=C/c1ccccc1 | 80
CCCCCCCCCCCCCC(=O)OC[C@H](NC(=O)[C@@H]1CCCN1C(=O)[C@H](CCC(N)=O)NC(=O)c1coc(-c2ccccc2)n1)C(=O)O | 36
NCCCCNC(=O)[C@H](Cc1ccc(O)cc1)NC(=O)CNC(=O)[C@H](Cc1ccc(O)cc1)NC(=O)c1ccc(F)cc1 | 88
CCC/C=C\c1ccccc1/C=C/C(=O)N[C@H](Cc1ccc(O)cc1)C(=O)N(C)[C@@H](Cc1ccc(OC)cc1)C(=O)N(C)[C@@H](Cc1ccccc1)C(=O)OCc1c[nH]c(=O)[nH]c1=O | 75
CC(C)C[C@H](NC(=O)[C@@H]1CCCN1C(=O)/C=C/c1ccccc1)C(=O)N[C@@H](Cc1ccccc1)C(=O)NC1CCCCC1 | 82
COC(=O)[C@H](Cc1cn(C(c2ccccc2)(c2ccccc2)c2ccccc2)cn1)NC(=O)[C@H](Cc1ccccc1)NC(=O)CNC(=O)c1csc(-c2cccs2)n1 | 69
CCCCCCCCCCOc1ccc(C(=O)N[C@@H](Cc2c[nH]cn2)C(=O)N[C@@H](Cc2c[nH]cn2)C(=O)N[C@@H](CO)C(=O)O)cc1 | 74
O=C(CNC(=O)c1coc(-c2ccccc2)n1)N[C@@H](Cc1cn(C(c2ccccc2)(c2ccccc2)c2ccccc2)cn1)C(=O)N[C@@H](Cc1ccccc1)C(=O)O | 77
COC(=O)[C@H](CC(C)C)NC(=O)[C@H](COC(C)(C)C)NC(=O)[C@H](Cc1ccccc1)NC(=O)c1ccc(-c2ccccc2)cc1 | 84
CON(C)C(=O)[C@H](CCC(=O)O)NC(=O)[C@H](C)NC(=O)[C@@H](NC(=O)c1ccc(-c2ccccc2)cc1)[C@@H](C)O | 102
COC(=O)[C@H](CCC(=O)O)NC(=O)[C@H](C)NC(=O)[C@@H](NC(=O)c1ccc(-c2ccccc2)cc1)[C@@H](C)O | 101
CCCCCCCCCCCCCCCCNC(=O)[C@H](CC1CCCC1)NC(=O)[C@H](CCC(N)=O)NC(=O)[C@@H](NC(=O)CCC(O)CBr)[C@@H](C)O (some centres undefined) | 75
O=C(/C=C/c1ccccc1)N[C@@H](Cc1ccccc1)C(=O)N[C@@H](Cc1ccccc1)C(=O)N[C@@H](Cc1ccc(O)cc1)C(=O)O | 50
O=C(/C=C/c1ccc(F)cc1)N[C@@H](CO)C(=O)N[C@@H](Cc1ccccc1)C(=O)N[C@@H](CO)C(=O)Nc1ccc(F)cc1F | 92
CC(C)CCNC(=O)[C@H](Cc1ccccc1)NC(=O)[C@H](Cc1ccccc1)NC(=O)[C@H](CC(C)C)NC(=O)/C=C/c1ccccc1 | 92

Other lines, results leading:

inhibition [%] | SMILES
47 | CCCCOC(=O)[C@H](Cc1ccc(O)cc1)NC(=O)CNC(=O)[C@H](Cc1ccc(O)cc1)NC(=O)CCc1ccc(F)cc1
97 | O=C(N[C@@H](Cc1ccc(O)cc1)C(=O)N[C@@H](Cc1ccc(O)cc1)C(=O)N[C@@H](Cc1ccc(O)cc1)C(=O)Nc1ccc(F)cc1F)c1ccc(F)cc1F
45 | CCCCCCCCCCC(=O)N[C@@H](Cc1c[nH]cn1)C(=O)N[C@@H](Cc1ccccc1)C(=O)N[C@@H](Cc1ccc(O)cc1)C(N)=O (Undecanoyl-His-Phe-Tyr-NH2)
29 | CCCCCCCCCC(=O)N[C@@H](Cc1c[nH]cn1)C(=O)N[C@@H](Cc1cnc[nH]1)C(=O)N[C@@H](Cc1ccc(O)cc1)C(=O)OCCN
60 | O=C(CNC(=O)[C@H](Cc1ccc(O)cc1)NC(=O)c1ccc(F)cc1)N[C@@H](Cc1ccc(O)cc1)C(=O)NCc1ccccc1
53 | O=C(N[C@@H](Cc1c[nH]cn1)C(=O)N[C@@H](Cc1ccc(O)cc1)C(=O)N[C@@H](Cc1ccccc1)C(=O)O)OCc1ccc(OCc2ccccc2)cc1
79 | COC(=O)[C@H](Cc1ccc(O)cc1)NC(=O)[C@H](Cc1ccc(O)cc1)NC(=O)[C@H](Cc1ccc(O)cc1)NC(=O)c1ccc(F)cc1F
55 | O=C(CNC(=O)[C@H](Cc1ccc(O)cc1)NC(=O)c1ccc(F)cc1)N[C@@H](Cc1ccc(O)cc1)C(=O)OCCCl
76 | CCCCCCCCCCC(=O)N[C@@H](Cc1c[nH]cn1)C(=O)N[C@@H](Cc1ccccc1)C(=O)N[C@@H](Cc1ccc(O)cc1)C(=O)NOC(C)(C)C
88 | CCCCCCCCCCCNC(=O)[C@H](Cc1ccc(O)cc1)NC(=O)CNC(=O)[C@H](Cc1ccc(O)cc1)NC(=O)CCc1ccc(F)cc1
2 | CCCCCc1ccc(CCC(=O)N[C@H](Cc2ccc(O)cc2)C(=O)N[C@@H](Cc2ccccc2)C(=O)N[C@@H](Cc2ccc(O)cc2)C(=O)O)cc1
75 | CC(C)(C)Oc1ccc(C[C@H](NC(=O)CNC(=O)[C@H](Cc2ccc(OC(C)(C)C)cc2)NC(=O)c2coc(-c3ccccc3)n2)C(=O)O)cc1
95 | CCCCCCCCCCCCCC(=O)N[C@@H](Cc1ccc(O)cc1)C(=O)N[C@@H](Cc1ccc(O)cc1)C(=O)N[C@@H](Cc1ccc(O)cc1)C(=O)N1CCOCC1 (Myristoyl-Tyr-Tyr-Tyr-Morpholide)
48 | O=C(CCc1ccc(-c2ccccc2)cc1)N[C@H](Cc1cnc[nH]1)C(=O)N[C@@H](Cc1ccc(O)cc1)C(=O)N[C@@H](Cc1ccccc1)C(=O)O
78 | CN(CCc1ccccn1)C(=O)[C@H](Cc1ccc(O)cc1)NC(=O)CCNC(=O)[C@H](Cc1c[nH]cn1)NC(=O)OCc1ccccc1
48 | CCCCCCCCCCCOc1ccc(C(=O)N[C@@H](Cc2ccc(O)cc2)C(=O)N[C@@H](Cc2ccc(O)cc2)C(=O)N[C@@H](Cc2ccc(O)cc2)C(=O)NCCCn2ccnc2)cc1
37 | CCCCCc1ccccc1CCC(=O)N[C@H](Cc1cnc[nH]1)C(=O)N[C@@H](Cc1ccc(O)cc1)C(=O)N[C@@H](Cc1ccccc1)C(=O)O
84 | CON(C)C(=O)[C@H](Cc1ccc(O)cc1)NC(=O)CNC(=O)[C@H](Cc1ccc(O)cc1)NC(=O)c1ccc(F)cc1
83 | CCCCCCCCCCCCCCCC(=O)N[C@@H](Cc1ccc(O)cc1)C(=O)N[C@@H](Cc1ccc(O)cc1)C(=O)N[C@@H](Cc1ccc(O)cc1)C(=O)Nc1nccs1
47 | O=C(N[C@H](Cc1cnc[nH]1)C(=O)N[C@@H](Cc1ccc(O)cc1)C(=O)N[C@@H](Cc1ccccc1)C(=O)O)OCc1ccc(OCc2ccccc2)cc1
80 | CON(C)C(=O)[C@H](Cc1ccc(O)cc1)NC(=O)CNC(=O)[C@H](Cc1ccc(O)cc1)NC(=O)CCc1ccc(F)cc1

Source: ChEMBL document CHEMBL1153722, “Design, synthesis, and characterization of peptide-based rab geranylgeranyl transferase inhibitors” (J Med Chem, 2009)
